≈ marks a conversion by molar mass, not a printed value. Calls of active or inactive are those of the source. The calls are words filed in the database; no cut-off is given here.
How the values were obtained:
[1] = Antifungal activity against Malassezia pachydermatis at 1000 ug/disc after 48 hrs by disc diffusion assay; format: functional
Method in brief: (§1)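 Fungal disc diffusion with inoculum from SDA spores (filamentous) or SDB culture (yeast). Test cultures were swabbed on agar, and discs at 1000 µg/disc were left 30 min at room temperature, with a solvent negative control. Plates were incubated 48 h at 27 °C. Zone of inhibition was measured in mm, and the experiment was repeated twice.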

Candida albicans = assay: Antifungal activity against Candida albicans MTCC 227 at 1000 ug/disc after 48 hrs by disc diffusion assay; format: functional; settings: for zone of inhibition at 1000 µg/disc: MTCC 227, 48 h, read-out: IZ; method in brief: as §1
Botrytis cinerea = assay: Antifungal activity against Botrytis cinerea at 1000 ug/disc after 48 hrs by disc diffusion assay; format: functional; settings: for zone of inhibition at 1000 µg/disc: read-out: IZ; method in brief: as §1
Staphylococcus aureus [2] = assay: Antibacterial activity against Staphylococcus aureus MTCC 96 at 1000 ug/disc after 24 hrs by disc diffusion assay; format: functional; settings: for zone of inhibition at 1000 µg/disc: MTCC 96, 24 h, read-out: IZ
Method in brief: (§2)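 Disc diffusion on Mueller Hinton agar. Cultures (about 10^4 CFU/ml) were swabbed on and dried 10 min. Discs loaded at 1000 µg/disc were left 30 min at room temperature for diffusion, with a solvent negative control. Plates were incubated 24 h at 37 °C. Inhibition zones were measured in mm, and the experiment was done twice.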

Staphylococcus aureus [3] = assay: Antibacterial activity against methicillin-resistant Staphylococcus aureus at 1000 ug/disc after 24 hrs by disc diffusion assay; format: functional; settings: for zone of inhibition at 1000 µg/disc: read-out: IZ
Method in brief: (§3)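 Disc diffusion on Mueller Hinton agar. Bacteria were grown 24 h at 37 °C in MHB and diluted to about 10^4 CFU/ml, swabbed onto plates and dried 10 min. Discs were loaded at 1000 μg/disc and held 30 min at room temperature for diffusion. Solvent served as negative control. After 24 h at 37 °C, inhibition zones were read in mm; run twice.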

Micrococcus luteus [4] = assay: Antibacterial activity against Micrococcus luteus at 1000 ug/disc after 24 hrs by disc diffusion assay; format: functional; settings: read-out: IZ; method in brief: as §2
Klebsiella aerogenes [5] = assay: Antibacterial activity against Enterobacter aerogenes MTCC 111 at 1000 ug/disc after 24 hrs by disc diffusion assay; format: functional; settings: for zone of inhibition at 1000 µg/disc: MTCC 111, 24 h, read-out: IZ; method in brief: as §2
Proteus vulgaris [6] = assay: Antibacterial activity against Proteus vulgaris MTCC 1771 at 1000 ug/disc after 24 hrs by disc diffusion assay; format: functional; settings: for zone of inhibition at 1000 µg/disc: MTCC 1771, 24 h, read-out: IZ; method in brief: as §2
Klebsiella pneumoniae [7] = assay: Antibacterial activity against Klebsiella pneumoniae MTCC 109 at 1000 ug/disc after 24 hrs by disc diffusion assay; format: functional; settings: for zone of inhibition at 1000 µg/disc: MTCC 109, 24 h, read-out: IZ; method in brief: as §2
Salmonella typhimurium [8] = assay: Antibacterial activity against Salmonella Typhimurium MTCC 1251 at 1000 ug/disc after 24 hrs by disc diffusion assay; format: functional, Salmonella enterica subsp. enterica serovar Typhimurium; settings: Salmonella enterica, MTCC 1251, 24 h; read-out: IZ; method in brief: as §2
[9] = system: Salmonella enterica subsp. enterica serovar Paratyphi B; assay: Antibacterial activity against Salmonella paratyphi B at 1000 ug/disc after 24 hrs by disc diffusion assay; format: functional; settings: for zone of inhibition at 1000 µg/disc: read-out: IZ; method in brief: as §3
Staphylococcus aureus [10] = assay: Antibacterial activity against Staphylococcus aureus MTCC 96 after 24 hrs by twofold serial dilution method; format: functional; settings: MTCC 96, 24 h
Method in brief: (§4)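 Bacteria grown in Mueller Hinton broth for 24 h at 37 °C and diluted to about 10^4 CFU/ml. Compound in 2% DMSO was serially diluted two-fold (1000 to 15.62 µg/ml) in medium in 96-well plates and inoculated. Plates were incubated 24 h at 37 °C. 5 µl of broth was spotted onto MHA, and MIC was taken as the lowest concentration with no visible growth on agar.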

Staphylococcus aureus [11] = assay: Antibacterial activity against methicillin-resistant Staphylococcus aureus after 24 hrs by twofold serial dilution method; format: functional
Method in brief: (§5)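 Broth microdilution in MHB following the standard bacterial reference method. Compound was dissolved in DMSO (2%) and serially diluted two-fold from 1000 to 15.62 µg/ml in 96-well plates, with an inoculum of about 10^4 CFU/ml. Streptomycin and ciprofloxacin were positive controls. After 24 h at 37 °C, 5 µl of broth was subcultured on MHA. MIC was the lowest concentration without visible growth on agar.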

Micrococcus luteus [12] = assay: Antibacterial activity against Micrococcus luteus after 24 hrs by twofold serial dilution method; format: functional; method in brief: as §4
Klebsiella aerogenes [13] = assay: Antibacterial activity against Enterobacter aerogenes MTCC 111 after 24 hrs by twofold serial dilution method; format: functional; settings: MTCC 111, 24 h; method in brief: as §4
Proteus vulgaris [14] = assay: Antibacterial activity against Proteus vulgaris MTCC 1771 after 24 hrs by twofold serial dilution method; format: functional; settings: MTCC 1771, 24 h; method in brief: as §4
Klebsiella pneumoniae [15] = assay: Antibacterial activity against Klebsiella pneumoniae MTCC 109 after 24 hrs by twofold serial dilution method; format: functional; settings: MTCC 109, 24 h; method in brief: as §4
Salmonella typhimurium [16] = assay: Antibacterial activity against Salmonella Typhimurium MTCC 1251 after 24 hrs by two-fold serial dilution method; format: functional, Salmonella enterica subsp. enterica serovar Typhimurium; settings: Salmonella enterica, MTCC 1251, 24 h; method in brief: as §4
[17] = system: Salmonella enterica subsp. enterica serovar Paratyphi B; assay: Antibacterial activity against Salmonella paratyphi B after 24 hrs by twofold serial dilution method; format: functional; method in brief: as §5

Structure (SMILES) | inhibition zone (IZ) [1] | inhibition zone (IZ) (Candida albicans) | zone of inhibition at 1000 µg/disc (Botrytis cinerea) [mm] | zone of inhibition at 1000 µg/disc (Staphylococcus aureus [2]) [mm] | inhibition zone (IZ) (Staphylococcus aureus [3]) | zone of inhibition at 1000 µg/disc (Micrococcus luteus [4]) [mm] | zone of inhibition at 1000 µg/disc (Klebsiella aerogenes [5]) [mm] | zone of inhibition at 1000 µg/disc (Proteus vulgaris [6]) [mm] | zone of inhibition at 1000 µg/disc (Klebsiella pneumoniae [7]) [mm] | zone of inhibition at 1000 µg/disc (Salmonella typhimurium [8]) [mm] | zone of inhibition at 1000 µg/disc [9] [mm] | zone of inhibition at 1000 µg/disc (Candida albicans) [mm] | zone of inhibition at 1000 µg/disc (Staphylococcus aureus [3]) [mm] | inhibition zone (IZ) [9] | further results
CN1CC2=C(C(=O)c3ccccc3C2=O)C12C(=O)c1ccccc1C2=O | inactive | inactive | 9 | 9 | inactive | 8 | 8 | 8 | 9 | 10 | 9 |  |  |  | 
CN1C(=O)C2(C3=C(C(=O)c4ccccc4C3=O)C3CCCN32)c2ccccc21 (centres undefined) | 10 mm |  | 8 | 10 |  | 9 | 9 | 8 | 9 | 11 |  | 10 | 8 | inactive | 
CN1CC2=C(C(=O)c3ccccc3C2=O)C12C(=O)Nc1ccc(Cl)cc12 (centres undefined) | 10 mm |  | 8 | 14 |  | 12 | 10 | 10 | 13 | 11 | 13 | 9 | 11 |  | 
Cc1ccc2c(c1)C1(C(=O)N2)C2=C(C(=O)c3ccccc3C2=O)C2CCCN21 (centres undefined) | 9 mm | inactive | 9 | 10 |  | 11 | 9 | 9 | 10 | 11 | 8 |  | 8 |  | 
C#CCN1C(=O)C2(C3=C(C(=O)c4ccccc4C3=O)C3CCCN32)c2ccccc21 (centres undefined) | inactive |  | 9 |  | inactive | 9 |  | 8 |  | 9 | 8 | 8 |  |  | inhibition zone (IZ) (Staphylococcus aureus [2]): inactive; inhibition zone (IZ) (Klebsiella aerogenes [5]): inactive; inhibition zone (IZ) (Klebsiella pneumoniae [7]): inactive
O=C(O)c1cn(C2CC2)c2cc(N3CCNCC3)c(F)cc2c1=O [CIPROFLOXACIN] |  |  |  |  |  |  |  |  |  |  |  |  |  |  | MIC (Staphylococcus aureus [10]): < 0.78 µg/mL; MIC (Staphylococcus aureus [11]): > 100 µg/mL; MIC (Micrococcus luteus [12]): > 100 µg/mL; MIC (Klebsiella aerogenes [13]): < 0.78 µg/mL; MIC (Proteus vulgaris [14]): < 0.78 µg/mL; MIC (Klebsiella pneumoniae [15]): < 0.78 µg/mL; MIC (Salmonella typhimurium [16]): > 100 µg/mL; MIC [17]: 6.25 µg/mL (≈ 18.9 µM)
O=C1C2=C(C(=O)c3ccccc31)C1(C(=O)N(Cc3ccccc3)c3ccccc31)N1CCCC21 (centres undefined) | 9 mm |  |  | 10 |  | 9 | 8 | 10 | 8 | 9 |  | 8 | 8 | inactive | inhibition zone (IZ) (Botrytis cinerea): inactive
CN1CC2=C(C(=O)c3ccccc3C2=O)C12C(=O)c1cccc3cccc2c13 (centres undefined) | 8 mm |  | 9 | 9 | inactive | 8 |  | 8 | 9 | 10 |  | 8 |  | inactive | inhibition zone (IZ) (Klebsiella aerogenes [5]): inactive
C=CCN1C(=O)C2(C3=C(CN2C)C(=O)c2ccccc2C3=O)c2ccccc21 (centres undefined) | 9 mm |  | 8 | 11 |  | 10 | 9 | 8 | 9 | 11 |  | 9 | 9 | inactive | 
O=C1C2=C(C(=O)c3ccccc31)C1(C(=O)Nc3ccc(Cl)cc31)N1CCCC21 (centres undefined) | 9 mm | inactive |  | 12 |  | 10 | 9 | 9 | 11 | 10 |  |  | 9 | inactive | inhibition zone (IZ) (Botrytis cinerea): inactive
CN1CC2=C(C(=O)c3ccccc3C2=O)C12C(=O)N(Cc1ccccc1)c1ccccc12 (centres undefined) | 9 mm |  | 10 | 9 |  | 9 | 8 | 8 | 10 | 9 | 8 | 8 | 8 |  | 
C=CCN1C(=O)C2(C3=C(C(=O)c4ccccc4C3=O)C3CCCN32)c2ccccc21 (centres undefined) | inactive | inactive |  | 8 | inactive | 9 |  |  |  | 9 |  |  |  | inactive | inhibition zone (IZ) (Botrytis cinerea): inactive; inhibition zone (IZ) (Klebsiella aerogenes [5]): inactive; inhibition zone (IZ) (Proteus vulgaris [6]): inactive; inhibition zone (IZ) (Klebsiella pneumoniae [7]): inactive
